# ChEMBL document CHEMBL1134534, “Phenylpiperazinylalkylamino substituted pyridazinones as potent alpha(1) adrenoceptor antagonists” (J Med Chem, 2001)
# The source made the active and inactive calls. The calls are words filed in the database; no cut-off is given here.
# What was measured:
# [1] = molecular target: T1, Alpha-1A adrenergic receptor (Homo sapiens, UniProt P35348); experiment: Binding affinity towards human cloned alpha-1A-adrenoceptor using [3H]prazosin as radioligand
# T1 sequence (P35348 whole entry): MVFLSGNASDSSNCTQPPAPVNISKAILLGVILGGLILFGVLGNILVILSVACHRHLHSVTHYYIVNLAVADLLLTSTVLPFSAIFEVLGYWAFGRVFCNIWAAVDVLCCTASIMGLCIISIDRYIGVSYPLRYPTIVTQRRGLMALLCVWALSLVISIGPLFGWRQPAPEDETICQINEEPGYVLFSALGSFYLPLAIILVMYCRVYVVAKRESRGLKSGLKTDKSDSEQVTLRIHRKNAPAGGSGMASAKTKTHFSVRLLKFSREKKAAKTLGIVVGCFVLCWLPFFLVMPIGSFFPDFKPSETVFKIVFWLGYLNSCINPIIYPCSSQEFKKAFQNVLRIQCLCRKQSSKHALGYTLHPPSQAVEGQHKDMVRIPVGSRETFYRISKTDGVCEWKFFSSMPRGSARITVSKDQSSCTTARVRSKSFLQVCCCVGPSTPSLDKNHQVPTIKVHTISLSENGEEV
# [2] = molecular target: T2, 5-hydroxytryptamine receptor 1A (Homo sapiens, UniProt P08908); experiment: Binding affinity towards human cloned 5-hydroxytryptamine 1A receptor using [3H]8-OH-DPAT as radioligand
# T2 sequence (P08908 whole entry): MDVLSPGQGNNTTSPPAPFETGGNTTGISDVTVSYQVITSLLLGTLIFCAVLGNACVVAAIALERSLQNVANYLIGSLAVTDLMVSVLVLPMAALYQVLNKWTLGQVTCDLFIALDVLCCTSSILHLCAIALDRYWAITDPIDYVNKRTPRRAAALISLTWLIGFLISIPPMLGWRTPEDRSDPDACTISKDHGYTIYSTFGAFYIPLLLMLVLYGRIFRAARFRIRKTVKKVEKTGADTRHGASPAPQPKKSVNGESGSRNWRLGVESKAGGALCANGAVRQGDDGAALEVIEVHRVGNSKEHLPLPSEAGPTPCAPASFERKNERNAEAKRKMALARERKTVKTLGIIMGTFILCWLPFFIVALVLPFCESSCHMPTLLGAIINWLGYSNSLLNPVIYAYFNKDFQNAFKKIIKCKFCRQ
# [3] = molecular target: T3, Alpha-1D adrenergic receptor (Homo sapiens, UniProt P25100); experiment: Binding affinity towards human cloned alpha-1D-adrenoceptor using [3H]prazosin as radioligand
# T3 sequence (P25100 whole entry): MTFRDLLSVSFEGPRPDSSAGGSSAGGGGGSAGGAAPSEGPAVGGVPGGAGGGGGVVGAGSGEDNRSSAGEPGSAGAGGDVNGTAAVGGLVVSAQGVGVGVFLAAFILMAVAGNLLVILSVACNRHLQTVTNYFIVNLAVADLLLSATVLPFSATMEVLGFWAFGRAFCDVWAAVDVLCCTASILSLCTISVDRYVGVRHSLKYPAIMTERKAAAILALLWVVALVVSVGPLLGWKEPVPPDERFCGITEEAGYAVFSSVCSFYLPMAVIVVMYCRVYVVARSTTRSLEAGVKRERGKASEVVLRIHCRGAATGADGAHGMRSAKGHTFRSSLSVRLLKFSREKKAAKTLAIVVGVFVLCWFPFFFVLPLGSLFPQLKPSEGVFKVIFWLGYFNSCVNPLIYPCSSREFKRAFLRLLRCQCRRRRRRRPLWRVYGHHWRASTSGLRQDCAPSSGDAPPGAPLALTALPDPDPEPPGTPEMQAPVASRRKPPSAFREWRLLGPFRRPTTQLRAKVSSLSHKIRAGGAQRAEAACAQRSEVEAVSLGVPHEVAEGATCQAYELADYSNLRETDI
# [4] = molecular target: T4, Alpha-1B adrenergic receptor (Homo sapiens) (UniProt P35368); experiment: Experimental binding affinity for alpha-1B-adrenergic receptor
# T4 sequence (whole entry): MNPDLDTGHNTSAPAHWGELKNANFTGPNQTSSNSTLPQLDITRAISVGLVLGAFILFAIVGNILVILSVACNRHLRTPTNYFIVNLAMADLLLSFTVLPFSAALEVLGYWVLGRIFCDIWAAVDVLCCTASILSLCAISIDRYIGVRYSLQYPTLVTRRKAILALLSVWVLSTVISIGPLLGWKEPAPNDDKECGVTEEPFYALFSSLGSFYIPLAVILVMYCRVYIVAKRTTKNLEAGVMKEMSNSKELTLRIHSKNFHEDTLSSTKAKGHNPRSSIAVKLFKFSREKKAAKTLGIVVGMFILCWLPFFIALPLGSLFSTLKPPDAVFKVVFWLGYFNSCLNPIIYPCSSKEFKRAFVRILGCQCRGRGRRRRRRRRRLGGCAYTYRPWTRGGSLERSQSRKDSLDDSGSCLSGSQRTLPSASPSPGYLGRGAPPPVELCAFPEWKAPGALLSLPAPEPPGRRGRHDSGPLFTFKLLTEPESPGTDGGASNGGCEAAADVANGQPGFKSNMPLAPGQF
# Method in brief: (§1)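 Membranes (30 µg protein) from CHO cells stably transfected with each human α1 subtype. Nonspecific binding defined with 10 µM phentolamine. Filtration. IC50 from curve fit, converted to Ki by Cheng–Prusoff. Triplicates; 2–3 experiments.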
# [5] = molecular target: T5, Alpha-1D adrenergic receptor (Homo sapiens) (UniProt P25100); experiment: Experimental binding affinity for alpha-1D-adrenergic receptor; method in brief: as §1
# T5 sequence (whole entry): T3 sequence (P25100 whole entry)
# [6] = molecular target: T6, Alpha-1B adrenergic receptor (Homo sapiens, UniProt P35368); experiment: Binding affinity towards human cloned alpha-1B-adrenoceptor using [3H]prazosin as radioligand
# T6 sequence (P35368 whole entry): T4 sequence (whole entry)
# [7] = molecular target: T7, Alpha-1A adrenergic receptor (Homo sapiens) (UniProt P35348); experiment: Experimental binding affinity for alpha-1A-adrenergic receptor; method in brief: as §1
# T7 sequence (whole entry): T1 sequence (P35348 whole entry)
# [8] = molecular target: T2, 5-hydroxytryptamine receptor 1A; experiment: Ability to influence the binding of [35S]GTP-gamma-S, to HeLa cell membranes expressing the human 5-hydroxytryptamine 1A receptor; format: functional
# Method in brief: (§2)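 Membranes from HeLa cells stably expressing human 5-HT1A, in 20 mM HEPES, 3 mM MgSO4, 120 mM NaCl pH 7.4. Preincubated 20 min at 30 °C with 30 µM GDP and compound (100 µM to 0.1 nM), then [35S]GTPγS (150–250 pM) added for a further 30 min at 30 °C. Nonspecific binding defined with 10 µM GTPγS. Filtration, scintillation counting. pEC50 from nonlinear curve fit; 2–3 experiments.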
# [9] = molecular target: T8, 5-hydroxytryptamine receptor 1A (Homo sapiens) (UniProt P08908); experiment: Percent of maximum effect on binding of [35S]GTP-gamma-S, to HeLa cell membranes expressing the human 5-hydroxytryptamine 1A receptor; format: functional
# T8 sequence (whole entry): T2 sequence (P08908 whole entry)
# Method in brief: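 [35S]GTPγS binding on human 5-HT1A-expressing HeLa membranes, with 30 µM GDP, compound 100 µM–0.1 nM, 20 min then 30 min at 30 °C. Stimulation given as percent increase over basal, with the maximal 5-HT response set to 100%. Emax taken from the nonlinear curve fit; 2–3 experiments.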
# [10] = molecular target: T8, 5-hydroxytryptamine receptor 1A (Homo sapiens); experiment: Ability to influence the binding of [35S]GTP-gamma-S, to HeLa cell membranes expressing the human 5-hydroxytryptamine 1A receptor; Not active; format: functional; method in brief: as §2
SMILES,Ki [1] [nM],Ki [2] [nM],Ki [3] [nM],pK1b [4],pK1d [5],Ki [6] [nM],pK1a [7],EC50 [8] [nM],Effect [9] [%],NA [10]
COc1ccc(Cl)cc1N1CCN(CCCNc2c(C(C)=O)c(C)nn(C)c2=O)CC1,0.53,11.2,5.34,8.1,8.27,8.04,9.29,–,–,–
COc1ccc(Cl)cc1N1CCN(CCCNc2c(C(C)=O)c(-c3ccccc3)nn(C)c2=O)CC1,0.44,1000,3.92,8.85,8.41,1.44,8.64,–,–,–
COc1ccccc1N1CCN(CCNc2cc(C)nn(C)c2=O)CC1,18.6,32.1,17.7,7.48,7.75,33.1,7.73,–,–,–
COc1ccc(Cl)cc1N1CCN(CCNc2cc(-c3ccccc3)nn(C)c2=O)CC1,1,322,1.07,8.75,8.97,1.76,9,–,–,–
COc1ccccc1N1CCN(CCCNc2c(C(C)=O)c(C)nn(C)c2=O)CC1,0.89,1.48,34.5,7.27,7.46,53.4,9.09,1.58,17,–
COc1ccc(Cl)cc1N1CCN(CCNc2c(C(C)=O)c(-c3ccccc3)nn(C)c2=O)CC1,0.28,76.2,0.41,8.4,9.39,3.95,9.55,–,–,–
COc1ccc(Cl)cc1N1CCN(CCCCNc2c(C(C)=O)c(C)nn(C)c2=O)CC1,2.99,1.39,5.96,7.39,8.3,49.1,8.52,–,–,–
COc1ccccc1N1CCN(CCCNc2c(C(C)=O)c(-c3ccccc3)nn(C)c2=O)CC1,1.51,134,4.32,7.69,8.37,20.3,8.82,–,–,–
CC(=O)c1c(-c2ccccc2)nn(C)c(=O)c1NCCN1CCN(c2ccccc2Cl)CC1,0.3,11.6,0.25,9.12,9.6,0.75,9.52,–,–,–
COc1ccccc1N1CCN(CCNc2cc(-c3ccccc3)nn(C)c2=O)CC1,0.22,14,11.8,8.7,7.93,2.01,9.66,–,–,–
COc1ccccc1N1CCN(c2c(C(C)=O)c(-c3ccccc3)nn(C)c2=O)CC1,163,> 1000,> 10000,6.59,5,259,6.79,–,–,–
CCCN(CCC)C1CCc2cccc(O)c2C1 (centres undefined) [8-OH-DPAT],–,–,–,–,–,5980,–,–,100,–
COc1ccccc1N1CCN(CCNc2c(C(=O)C(C)C)c(-c3ccccc3)nn(C)c2=O)CC1,0.18,10.2,0.43,9.19,9.37,0.64,9.74,–,–,inactive
COc1ccc(Cl)cc1N1CCN(CCCNc2cc(-c3ccccc3)nn(C)c2=O)CC1,2,> 1000,2.92,8.7,8.53,2.01,8.7,–,–,–
COc1ccccc1N1CCN(CCCNc2cc(-c3ccccc3)nn(C)c2=O)CC1,2.59,127,11.8,8.26,7.93,5.51,8.59,–,–,–
COc1ccccc1N1CCN(CCNc2c(C(C)=O)c(-c3ccccc3)nn(C)c2=O)CC1,0.63,2.47,0.13,8.48,9.89,3.29,9.46,–,–,inactive
CC(=O)c1c(-c2ccccc2)nn(C)c(=O)c1NCCN1CCN(c2ccccc2F)CC1,0.32,24.1,0.49,8.42,9.31,3.77,9.49,–,–,–
COc1ccccc1N1CCN(CCNc2c(C(C)=O)c(C)nn(C)c2=O)CC1,2.29,13,3.2,7.3,8.5,49.8,8.64,–,–,–
CCC(=O)c1c(-c2ccccc2)nn(C)c(=O)c1NCCN1CCN(c2ccccc2OC)CC1,0.19,4.06,0.25,8.84,9.6,1.45,9.72,2.51,19,–
